Measured values published in ChEMBL document CHEMBL2331084, “Synthesis and evaluation of oxime derivatives as modulators for amyloid beta-induced mitochondrial dysfunction” (Eur J Med Chem, 2013).

What was measured:
HT-22 [1] = test: Inhibition of mPTP in mouse HT22 cells assessed as reduction in amyloid beta-induced mitochondrial membrane damage at 10 uM incubated for 10 mins prior to amyloid beta-challenge measured every 1 hr for 3 hrs by JC-1 based fluorometric analysis; assay type: cell-based; parameters: scale not given: the % may be the effect or the level left
Procedure, shortened: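 HT-22 cells, 30,000 per well, seeded a day earlier, loaded with 7.5 μM JC-1 (final) in phenol red-free Opti-MEM for 1 h 15 min at 37 °C, then PBS-washed. Compound solution at 10 μM for 10 min at 37 °C, then amyloid beta 1–42 solution at 10 μM. Red (ex/em 530/580) and green (485/530) fluorescence read hourly for 3 h. Green/red ratio change normalised to vehicle as 100%.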

HT-22 [2] = test: Inhibition of mPTP in mouse HT22 cells assessed as recovery in amyloid beta-suppressed ATP level at 5 uM incubated for 10 mins prior to amyloid beta-challenge measured for 7 hrs relative to control; assay type: cell-based; parameters: scale not given: the % may be the effect or the level left
Procedure, shortened: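 HT-22 mouse hippocampal cells, grown in DMEM with 10% FBS at 37 °C and 5% CO2, were seeded the day before. Compound (10 µM solution) added 10 min before amyloid beta 1-42 (10 µM solution), then 7 h at 37 °C. Lysates normalised to equal protein by BCA, and ATP measured with a luciferase kit. % recovery is relative to the amyloid-treated vehicle. Viability is from ATP without amyloid beta.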

[3] = Cytotoxicity against mouse […] cells assessed as cell viability at 5 uM; assay type: cell-based; conditions: read-out: Activity
[4] = Cytotoxicity against mouse […] cells assessed as cell viability at 10 uM after 24 hrs by MTT assay; assay type: cell-based; conditions: read-out: Activity
HT-22 [5] = test: Neuroprotective activity against in mouse HT22 cells assessed as inhibition of amyloid beta-induced toxicity at 10 uM incubated for 10 mins prior to amyloid beta-challenge measured after 24 hrs by MTT assay; assay type: functional
Procedure, shortened: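 HT-22 mouse hippocampal cells (DMEM, 10% FBS), 5000 per well, seeded a day before. Compound solution at 10 μM added 10 min before amyloid beta 1–42 solution at 10 μM, then 24 h at 37 °C. MTT 2 h, then acidified Triton/isopropanol for 1 h at RT, A570. Vehicle subtracted; % inhibition versus Aβ-treated vehicle; viability from wells without Aβ.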

| SMILES | Activity (HT-22 [1]) [%] | also measured |
| --- | --- | --- |
| CN1CCCC(O/N=C/c2cccc(C(F)(F)F)c2)C1 (configuration not stated) | 84 | – |
| CC(C)N1CCC(O/N=C/c2ccccc2OCc2ccc(Cl)c(Cl)c2)C1 (configuration not stated) | 95 | – |
| Clc1ccc(COc2ccccc2/C=N/OC2CN3CCC2CC3)cc1 (configuration not stated) | 85 | – |
| CN1CCC(O/N=C/c2ccccc2OCc2cccc(F)c2)C1 (configuration not stated) | 42 | Activity (HT-22 [2]): 20%; viability at 5 µM ([3]; HT22 cells): 87% |
| NC(=O)CN1CCCC1=O [PIRACETAM] | 40 | viability at 24 h, 10 µM [4]: 132%; inhibition at 10 µM (HT-22 [5]): 29%; Activity (HT-22 [2]): 127%; viability at 5 µM [3]: 88% |
| COc1ccccc1/C=N/OC1CN2CCC1CC2 (configuration not stated) | 71 | – |
| COc1ccc(COc2ccccc2/C=N/OC2CN3CCC2CC3)cc1 (configuration not stated) | 96 | – |
| CN1CCC(O/N=C/c2ccccc2OCc2ccc(Cl)cc2Cl)C1 (configuration not stated) | 18 | Activity (HT-22 [2]): -9%; viability at 5 µM ([3]; HT22 cells): 90% |
| CC(C)N1CCC(O/N=C/c2ccccc2OCc2cccc(F)c2)C1 (configuration not stated) | 39 | Activity (HT-22 [2]): -223%; viability at 5 µM ([3]; HT22 cells): 94% |
| Fc1ccccc1/C=N/OC1CN2CCC1CC2 (configuration not stated) | 96 | – |
| Fc1ccc(COc2ccccc2/C=N/OC2CN3CCC2CC3)cc1 (configuration not stated) | 93 | – |
| FC(F)(F)c1ccccc1/C=N/OC1CN2CCC1CC2 (configuration not stated) | 86 | – |
| CN1CCC(O/N=C/c2cccc(C(F)(F)F)c2)C1 (configuration not stated) | 108 | – |
| FC(F)(F)c1cccc(/C=N/OC2CN3CCC2CC3)c1 (configuration not stated) | 74 | – |
| C(=N\OC1CN2CCC1CC2)/c1cccc(Oc2ccccc2)c1 (configuration not stated) | 138 | – |
| Brc1ccccc1/C=N/OC1CN2CCC1CC2 (configuration not stated) | 93 | – |
| COc1ccccc1/C=N/OC1CCN(Cc2ccccc2)C1 (configuration not stated) | 81 | – |
| CN1CCC(O/N=C/c2ccccc2OCc2ccc(Cl)c(Cl)c2)C1 (configuration not stated) | 57 | – |
| Fc1ccccc1COc1ccccc1/C=N/OC1CN2CCC1CC2 (configuration not stated) | 82 | – |
| CN1CCCC(O/N=C/c2ccccc2OCc2cccc(F)c2)C1 (configuration not stated) | 32 | Activity (HT-22 [2]): 9%; viability at 5 µM ([3]; HT22 cells): 136% |
| CC(C)N1CCC(O/N=C/c2cccc(C(F)(F)F)c2)C1 (configuration not stated) | 54 | – |
| CN1CCCC(O/N=C/c2ccccc2OCc2ccc(Cl)cc2Cl)C1 (configuration not stated) | 64 | – |
| Clc1ccccc1COc1ccccc1/C=N/OC1CN2CCC1CC2 (configuration not stated) | 88 | – |
| FC(F)(F)c1ccccc1COc1ccccc1/C=N/OC1CN2CCC1CC2 (configuration not stated) | 91 | – |
| Clc1ccc(COc2ccccc2/C=N/OC2CN3CCC2CC3)cc1Cl (configuration not stated) | 77 | – |
